Test [1] has as its target Dopamine receptor. The test can be described thus: Tested in vitro for dopamine agonist activity in rabbit ear artery after at a dose of 3 mg/kg. It is filed as functional, Oryctolagus cuniculus. The gist of the method: (§1)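 Isolated perfused rabbit ear artery preparation, used to assess activation of presynaptic dopamine receptors.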
In test [2] the test system is Canis familiaris. Put plainly: Tested in vivo for change in maximal arterial pressure (MAP) in dog after intravenous dose of 30 mg/kg. It is filed as functional, Canis lupus familiaris, Artery.
The subject of test [3] is Canis familiaris. The test can be described thus: Tested in vivo for change in heart rate(HR) in dog after intravenous dose of 3 mg/kg. It is filed as functional, Canis lupus familiaris.
For test [4], the system named is Canis familiaris. The test can be described thus: Tested in vivo for change in maximal arterial pressure (MAP) in dog after intravenous dose of 30 (ug/kg)/min.
The target of test [5] is Dopamine receptor. Put plainly: Tested in vitro for dopamine agonist activity in rabbit ear artery after at a dose of 0.3 mg/kg. Type of test: functional, Oryctolagus cuniculus. The arrangement: dose 0.3 mg/kg.
Test [6] has as its system Canis familiaris. Put plainly: Tested in vivo for change in maximal arterial pressure (MAP) in dog after intravenous dose of 3 ug/kg. Type of test: functional, Canis lupus familiaris, Artery. The procedure, abridged:
(§2)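 Mean arterial blood pressure was recorded in dogs (N = 2) given the hydrobromide salt by intravenous infusion, dosed as (μg/kg)/min. Values are percent change from the control reading taken just before infusion. The minimum change counted as significant (p < 0.05) was ±5.2%.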

Test [7] deals with Dopamine receptor. The test can be described thus: Tested in vitro for dopamine agonist activity in rabbit ear artery after at a dose of 3 ug/kg. It is filed as functional, tissue-based, Oryctolagus cuniculus. The gist of the method:
as §1

For test [8], the system named is Canis familiaris. Put plainly: Tested in vivo for change in heart rate (HR) in dog after intravenous dose of 300 ug/kg. Type of test: functional, Canis lupus familiaris.
Test [9] has as its system Canis familiaris. The test can be described thus: Tested in vivo for change in maximal arterial pressure (MAP) in dog after intravenous dose of 30 ug/kg. Type of test: functional, Canis lupus familiaris, Artery. The procedure, abridged:
as §2

In test [10] the test system is Canis familiaris. Put plainly: Tested in vivo for change in heart rate (HR) in dog after intravenous dose of 3 ug/kg. It is filed as functional, Canis lupus familiaris.
Test [11] relates to Canis familiaris. The test can be described thus: Tested in vivo for change in heart rate (HR) in dog after intravenous dose of 30 ug/kg. It is filed as functional, Canis lupus familiaris.
The subject of test [12] is Canis familiaris. The test can be described thus: Tested in vivo for change in maximal arterial pressure (MAP) in dog after intravenous dose of 300 ug/kg. Type of test: functional, Canis lupus familiaris, Artery. The gist of the method:
as §2

The subject of test [13] is Canis familiaris. The test can be described thus: Tested in vivo for change in heart rate (HR) in dog after intravenous dose of 30 (ug/kg)/min.

Experimental findings from ChEMBL document CHEMBL1122251, “4-(Aminoalkyl)-7-hydroxy-2(3H)-indolones, a novel class of potent presynaptic dopamine receptor agonists” (J Med Chem, 1983) are described below.

As to `CCCN(CCC)CCc1ccc(O)c(O)c1`, the half-maximal effective concentration (EC50) in test [1] was 80 nM. The Change in test [2] was -17.7%; in test [3], 1.5%; in test [4], -21.9%.
On to `C=CCN1CCc2c(cc(O)c(O)c2Cl)C(c2ccc(O)cc2)C1` (stereo unspecified), for which the EC50 in test [5] is recorded as 122 nM.
On to `NCCc1ccc(O)c2c1CC(=O)N2`, for which the Change is reported as -10.6% in test [6]; -15.8% in [8]; -16.1% in [9]; -2.9% in test [10]; -2.9% in test [11]; 62.6% in test [12]. Further, the 50% effective concentration (EC50) in test [7] is recorded as 116 nM.
For the compound `CCCN(CCC)CCc1ccc(O)c2c1CC(=O)N2` [SKF-89124A], the Change in test [13] was -6.9%; in test [2], 28.4%; in [4], 28.4%. Further, the EC50 in test [5] is 1.8 nM.

A word on the EC50: it is the concentration at which the effect is half-maximal. A lower EC50 goes with a more potent agent.
